The text below walks through data of PubChem BioAssay.

The source made the active and inactive calls.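 The calls were made as follows, unless noted: active = visually confirmed hit in the image check and inhibition above 20%; inconclusive = visually confirmed hit but inhibition not above 20%; inactive = no visual hit in the image check.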

The nature of assay [1]: inhibitors of TNFa-induced NFkB p65 translocation, primary screen, imaging, HUVEC, MLSMR starter and 10KST1 sets (AID 438;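 active = inhibition above 20% together with a positive visual image hit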;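 also: compound added about 3h40 before a 20 min TNFalpha stimulation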;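 as to inhibition: signal is the nuclear over cytoplasmic p65 intensity ratio per well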). As to conditions: HUVEC TNFa-induced p65 nuclear translocation; cell count: measured here: nuclei count (cytotoxicity indicator), at 2.08 µM; inhibition: at 2 µM, stronger effect = higher value, 0% TNFa-plus-vehicle, 100% no-TNFa wells.
Assay [2] in a line: reduction of polyQ htt aggregates in cells – imaging, exon1htt(103Q)mCFP cells, high-content imaging, primary screen (AID 483;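 active = visual image review flags a hit and inhibition of aggregation exceeds 20%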;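 also: compound exposure lasted 3 days before fixation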;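 as to nuclei count: percent of the per-plate median nuclei count of sample wells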). The conditions noted are these: exon1htt(103Q)mCFP cell line, aggregate imaging, at 2 µM; inhibition of aggregation: stronger effect = higher value; nuclei count: measured here: cell count, toxicity.
The nature of assay [3]: endothelial E-selectin expression blockers – imaging, HUVEC, immunofluorescence, MLSMR starter and 10KST1 sets, primary screen (AID 487).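 As to inhibition: signal is fraction of cell area covered by stained E-selectin grains.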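 As to nuclei count: 100% = median nuclei count of all wells on the same plate.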 The conditions noted are these: HUVEC TNFalpha-induced E-selectin immunofluorescence imaging, at 2 µM; inhibition: stronger effect = higher value; nuclei count: measured here: cell number, toxicity.
The target in assay [4] is Voltage-gated potassium channel subunit beta-2 (Rattus norvegicus) (UniProt P62483). The assay is described as follows: inhibitors of rat Kvbeta2 reductase activity – biochemical, NADPH fluorescence, primary screen (AID 622;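 active = fluorescence slope higher than the sample average by over 3 SD, cut at about -0.22 in these data, passing the limit was not always enough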;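 also: slope of raw intensity against log time taken from 70 to 1610 s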). The conditions noted are these: recombinant KvBeta, 4-cyanobenzaldehyde reduction, at 10 µM, stronger effect = higher value.
Chain of Voltage-gated potassium channel subunit beta-2 (Rattus norvegicus) (P62483 whole entry, looked up): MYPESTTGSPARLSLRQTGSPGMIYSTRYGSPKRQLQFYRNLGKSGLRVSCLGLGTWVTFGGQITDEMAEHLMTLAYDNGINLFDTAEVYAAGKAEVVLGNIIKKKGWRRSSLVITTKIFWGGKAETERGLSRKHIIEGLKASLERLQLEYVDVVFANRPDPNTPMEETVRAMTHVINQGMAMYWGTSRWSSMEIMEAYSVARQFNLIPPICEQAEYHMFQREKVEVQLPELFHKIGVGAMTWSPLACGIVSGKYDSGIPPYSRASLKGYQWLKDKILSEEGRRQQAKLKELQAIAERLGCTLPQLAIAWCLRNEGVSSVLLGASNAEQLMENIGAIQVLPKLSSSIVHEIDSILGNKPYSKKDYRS
Assay [5] has the same target. Put plainly: enhancers of rat Kvbeta2 NADPH turnover – biochemical, NADPH fluorescence, primary screen (AID 623;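 active = NADPH fluorescence slope more negative than the mean of all samples by about 3 SD, 99.7% confidence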;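 also: fluorescence intensity change per second fitted from 20 to 320 s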). The conditions noted are these: Recombinant KvBeta, NADPH fluorescence decrease slope, 10 min; at 10 µM; stronger effect = lower value.
Assay [6] addresses Muscarinic acetylcholine receptor M4 (Homo sapiens) (UniProt P08173). The assay is described as follows: M4-linked GIRK flux change, two-sided – cell-based, HEK293 M4/GIRK, thallium flux, BTC-AM, M4 allosteric agonist project, primary screen (AID 625;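 active = fluorescence slope after compound addition differing from the mean of all tested samples at 99.7% confidence, mostly higher but some lower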;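 also: thallium influx through GIRK channels coupled to M4 in HEK293 cells with BTC-AM dye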). The conditions noted are these: at 10 µM, actives lie on both sides. The method in brief:
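System: HEK293 cells with M4 receptor and GIRK channels | Incubation: Cells overnight at 37 °C, BTC-AM loading 1 h, reads 2 min total | Technique: Kinetic BTC-AM fluorescence sampled at 1 Hz, 10 s pre-addition baseline | Measure: Post-addition slope, 15–24 s, of baseline-normalized fluorescence | Control set: Carbachol positive, DMSO negative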

The nature of assay [7]: blockers of RIG-like receptor reporter activation – cell-based, Sendai virus stimulus, luciferase, 10K MLSCN set, TLR/RLR signaling modifier project, primary screen (AID 602276;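 active = inhibition at or above 50% at 10 µM; inactive = inhibition below 50%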;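 also: firefly luciferase from ISG56 promoter only with Renilla not read in this screen; 0% = Sendai virus plus DMSO and 100% = medium plus DMSO without virus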). The conditions noted are these: HEK293 RL24 IRF3 luciferase reporter, at 10 µM, stronger effect = higher value. (In general: A reporter such as luciferase makes a cellular process visible.)
A short description of assay [8]: TLR3 IRF3 reporter activation blockers – cell-based, poly I:C stimulus, luciferase, 10K MLSCN set, primary screen (AID 602277;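 active = inhibition of the reporter signal at or above 50%; inactive = inhibition below 50%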). As to conditions: HEK293-TLR3 RL24 IRF3 luciferase reporter, at 10 µM, stronger effect = higher value.

Chain of Muscarinic acetylcholine receptor M4 (Homo sapiens) (P08173 whole entry, looked up): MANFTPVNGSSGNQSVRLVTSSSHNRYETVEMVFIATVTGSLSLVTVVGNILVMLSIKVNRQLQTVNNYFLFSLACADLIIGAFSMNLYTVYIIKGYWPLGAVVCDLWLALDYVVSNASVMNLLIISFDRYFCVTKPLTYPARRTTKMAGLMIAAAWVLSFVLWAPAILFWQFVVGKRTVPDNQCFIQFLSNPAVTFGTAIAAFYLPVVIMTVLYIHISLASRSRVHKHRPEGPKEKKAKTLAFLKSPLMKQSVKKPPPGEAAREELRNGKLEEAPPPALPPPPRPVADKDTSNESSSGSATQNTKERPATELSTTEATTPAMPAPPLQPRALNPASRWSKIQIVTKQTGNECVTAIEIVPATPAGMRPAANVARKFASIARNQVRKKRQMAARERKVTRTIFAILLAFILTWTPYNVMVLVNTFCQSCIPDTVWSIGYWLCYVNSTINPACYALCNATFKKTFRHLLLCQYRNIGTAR

By inhibition is commonly meant the change of the read-out against control, counted positive when it falls. Turning to `COCCOc1nc2ccccc2nc1C`, the cell count in assay [1] was found to be 351. In addition, the inhibition in assay [1] is 5.2% (inactive); in assay [3], -5.9% (inactive); in assay [7], 16.4% (inactive); in assay [8] it was 2.62% (inactive). Moreover, the inhibition of aggregation in assay [2] was 8.5% (inactive). Besides, the nuclei count in assay [2] stood at 87.8%; in assay [3], 104%. Also, the figures for the fluorescence slope in assay [4] and in assay [6] were -0.615 (inactive) and 0.00668 (inactive), respectively. Further, the NADPH fluorescence slope in assay [5] is -2.4e-05 (inactive).
`Cc1ccc(CNC(=O)C2CCN(S(=O)(=O)c3c(C)noc3C)CC2)cc1`: in assay [1], the cell count was 475. Besides, the inhibition in assay [1] was 4.8% (inactive); in assay [3], -2.1% (inactive); in assay [7] it was -1.36% (inactive); in assay [8], 6.94% (inactive). The inhibition of aggregation in assay [2] is 14% (inactive). Further, the nuclei count in assay [2] is 91.5%; in assay [3], 104%. Besides, the fluorescence slope in assay [4] was -0.493 (inactive); in assay [6], 0.00571 (inactive). Further, in assay [5], the NADPH fluorescence slope was 8.6e-05 (inactive).
As to `CC(=O)c1c(C)nc(C)nc1NC(=O)Cc1ccccc1`, the cell count in assay [1] was determined as 234. Also, the inhibition in assay [1] was -4.4% (inactive); in assay [3], 2.9% (inactive); in assay [7] it was 12.7% (inactive); in assay [8], 20.5% (inactive). In assay [2], the inhibition of aggregation was 37.5% (inactive). Moreover, the nuclei count in assay [2] turned out to be 79.9%; in assay [3], 84.4%. Also, the fluorescence slope in assay [4] was -0.566 (inactive); in assay [6], 0.00735 (inactive). Also, the NADPH fluorescence slope in assay [5] is -4.2e-05 (inactive).
On to `COc1ccccc1NC(=O)N1CCCC1C(=O)NC1CCCCC1` (stereo not drawn), for which the cell count in assay [1] worked out at 582. Besides, the inhibition in assay [1] is 0.4% (inactive); in assay [3] it was -19.7% (inactive); in assay [7], 15.6% (inactive); in assay [8], 11.1% (inactive). The inhibition of aggregation in assay [2] is 9% (inactive). The nuclei count in assay [2] is 92.5%; in assay [3], 121%. For the same compound, the fluorescence slope is -0.227 (inactive) in assay [4] and 0.00721 (inactive) in assay [6]. The NADPH fluorescence slope in assay [5] is -2.2e-05 (inactive).
In the case of `CSc1nnc2c3ccccc3n(CCc3ccccc3)c2n1`, the cell count in assay [1] came to 665. In addition, the inhibition in assay [1] is -0.5% (inactive); in assay [3], 19.4% (inactive); in assay [7], -13.2% (inactive); in assay [8] it was -163% (inactive). The inhibition of aggregation in assay [2] is 20.5% (inactive). In addition, the results for the nuclei count in assay [2] and in assay [3] were 83.8% and 104%, respectively. The results for the fluorescence slope in assay [4] and in assay [6] were -0.342 (inactive) and 0.00531 (inactive), respectively. The NADPH fluorescence slope in assay [5] is 1.9e-05 (inactive).
Take `CC(C)(C)NC(=O)C(c1ccco1)N(C(=O)Cn1nnc(-c2ccc(F)cc2)n1)c1ccccc1` (stereo not drawn): the cell count in assay [1] worked out at 422. Also, the inhibition in assay [1] is 9.2% (inactive); in assay [3], -146% (inactive); in assay [7], 15.8% (inactive); in assay [8], 26.6% (inactive). Besides, in assay [2], the inhibition of aggregation was -1.8% (inactive). In addition, the nuclei count in assay [2] came out at 99.8%; in assay [3], 122%. Besides, the fluorescence slope in assay [4] was -0.551 (inactive); in assay [6], 0.00525 (inactive). Besides, the NADPH fluorescence slope in assay [5] was 8.1e-06 (inactive).
With `O=S(=O)(NCCc1ccccn1)c1cccs1`, in assay [1], the cell count is 601. Further, the inhibition is -23% (inactive) in assay [1], -28.9% (inactive) in assay [3], 19.1% (inactive) in assay [7] and 34.4% (inactive) in assay [8]. Moreover, in assay [2], the inhibition of aggregation is -31.3% (inactive). Besides, the results for the nuclei count in assay [2] and in assay [3] were 119% and 147%, respectively. The fluorescence slope in assay [4] is -0.417 (inactive); in assay [6], 0.00561 (inactive). Further, in assay [5], the NADPH fluorescence slope is -0.000114 (inactive).
Take `CCOC(=O)C1=C(c2ccccc2)Nc2nc(C)nn2C1c1cccc(OC)c1OC` (stereo not drawn): the cell count in assay [1] is 613. In addition, the inhibition in assay [1] was 1.7% (inactive); in assay [3], -152% (inactive); in assay [7], 5.33% (inactive); in assay [8], 15.1% (inactive). For the same compound, the inhibition of aggregation in assay [2] was -13.2% (inactive). Moreover, the figures for the nuclei count in assay [2] and in assay [3] were 111% and 149%, respectively. Also, the fluorescence slope is -0.508 (inactive) in assay [4] and 0.00365 (inactive) in assay [6]. Also, the NADPH fluorescence slope in assay [5] was -0.000215 (inactive).
